Experimental data as given in ChEMBL document CHEMBL1127729, “Synthesis and pharmacological evaluation of phenylacetamides as sodium-channel blockers” (J Med Chem, 1994).

Key:
[1] = molecular target: Sodium channel alpha subunits; brain (Types I, II, III) (Rattus norvegicus, UniProt P04775+P04774+P08104); test: Inhibition of [3H]- batrachotoxin binding to sodium channel in rat neocortical membrane; format: cell membranes
[2] = molecular target: Sodium channel protein type 2 subunit alpha (Rattus norvegicus, UniProt P04775); test: Inhibition of veratridine-induced Na+ influx in chinese hamster ovary cells expressing alpha subunit of rat brain type voltage-gated sodium channel type 2; format: functional
Sodium channel protein type 2 subunit alpha, sequence (P04775 whole entry): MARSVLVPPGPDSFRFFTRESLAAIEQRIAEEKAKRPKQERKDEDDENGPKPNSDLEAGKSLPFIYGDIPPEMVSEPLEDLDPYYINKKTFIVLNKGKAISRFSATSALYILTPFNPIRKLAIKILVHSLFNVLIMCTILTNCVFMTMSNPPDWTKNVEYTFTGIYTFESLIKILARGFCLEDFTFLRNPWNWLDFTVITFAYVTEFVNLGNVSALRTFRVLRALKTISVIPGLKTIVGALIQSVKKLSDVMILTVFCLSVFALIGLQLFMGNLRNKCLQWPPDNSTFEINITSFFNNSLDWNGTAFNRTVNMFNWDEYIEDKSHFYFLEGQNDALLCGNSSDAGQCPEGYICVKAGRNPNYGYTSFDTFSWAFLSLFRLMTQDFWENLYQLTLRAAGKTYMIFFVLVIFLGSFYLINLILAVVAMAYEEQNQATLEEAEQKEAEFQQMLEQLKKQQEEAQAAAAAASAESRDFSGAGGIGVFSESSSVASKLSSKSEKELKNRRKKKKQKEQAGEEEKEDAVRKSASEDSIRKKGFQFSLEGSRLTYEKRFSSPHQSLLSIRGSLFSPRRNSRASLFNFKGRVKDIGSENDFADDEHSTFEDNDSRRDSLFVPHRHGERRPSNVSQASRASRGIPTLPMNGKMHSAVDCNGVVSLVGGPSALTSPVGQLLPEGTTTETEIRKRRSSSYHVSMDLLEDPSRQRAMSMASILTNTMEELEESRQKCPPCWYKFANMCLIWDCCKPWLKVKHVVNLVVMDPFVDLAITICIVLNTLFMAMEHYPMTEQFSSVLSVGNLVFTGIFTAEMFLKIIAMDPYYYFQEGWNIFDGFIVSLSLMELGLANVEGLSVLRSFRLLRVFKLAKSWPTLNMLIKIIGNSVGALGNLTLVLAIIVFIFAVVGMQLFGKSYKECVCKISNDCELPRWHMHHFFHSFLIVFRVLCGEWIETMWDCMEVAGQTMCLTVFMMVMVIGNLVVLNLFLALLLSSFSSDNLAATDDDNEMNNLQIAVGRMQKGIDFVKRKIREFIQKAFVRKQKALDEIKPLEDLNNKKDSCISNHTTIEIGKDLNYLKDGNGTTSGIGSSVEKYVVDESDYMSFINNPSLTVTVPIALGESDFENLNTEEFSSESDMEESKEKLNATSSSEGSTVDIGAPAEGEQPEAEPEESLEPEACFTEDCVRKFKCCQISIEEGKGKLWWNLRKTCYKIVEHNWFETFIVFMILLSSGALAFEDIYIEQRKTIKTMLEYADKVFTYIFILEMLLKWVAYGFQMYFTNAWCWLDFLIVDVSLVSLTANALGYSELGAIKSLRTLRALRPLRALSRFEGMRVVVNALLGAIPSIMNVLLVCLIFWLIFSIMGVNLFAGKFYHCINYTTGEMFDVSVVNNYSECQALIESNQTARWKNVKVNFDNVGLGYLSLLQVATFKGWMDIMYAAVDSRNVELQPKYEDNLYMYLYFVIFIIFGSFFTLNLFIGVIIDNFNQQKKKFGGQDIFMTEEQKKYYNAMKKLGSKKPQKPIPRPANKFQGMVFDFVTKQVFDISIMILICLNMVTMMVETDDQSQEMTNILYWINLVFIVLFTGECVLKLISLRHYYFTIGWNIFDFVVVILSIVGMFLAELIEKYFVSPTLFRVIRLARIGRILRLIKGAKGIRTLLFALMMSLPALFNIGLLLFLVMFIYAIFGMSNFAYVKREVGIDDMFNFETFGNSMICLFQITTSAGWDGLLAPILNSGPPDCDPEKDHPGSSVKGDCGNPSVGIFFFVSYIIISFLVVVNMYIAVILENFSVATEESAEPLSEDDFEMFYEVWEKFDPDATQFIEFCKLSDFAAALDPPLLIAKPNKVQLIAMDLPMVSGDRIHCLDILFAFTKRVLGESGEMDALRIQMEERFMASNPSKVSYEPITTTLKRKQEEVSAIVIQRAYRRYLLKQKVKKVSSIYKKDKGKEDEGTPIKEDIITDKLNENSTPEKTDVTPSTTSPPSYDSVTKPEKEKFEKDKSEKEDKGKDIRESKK
Outline: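 CNaIIA-1 cells (CHO-K1 transfected with rat brain IIA α subunit cDNA) in choline-based KRH buffer, pH 7.4. Compound at 0.01–100 μM final, added with 30 μM veratridine plus α-scorpion venom, 11 min at 37 °C. Cell-retained radioactivity counted after Triton lysis; IC50 determined.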

Rattus norvegicus [3] = species: Rattus norvegicus; test: In vitro inhibition of veratridine induced LDH release in rat embryos; format: functional
Outline: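 Rat embryo cortical neuron cultures, 17–18 days old, given compound together with 100 μM veratridine in HEPES saline (pH 7.4) for 10 min. Medium was then replaced by serum-free medium. LDH in medium taken 1 day later, read kinetically as A340 decline of NADH after pyruvate addition at 37 °C.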

Rattus norvegicus [4] = species: Rattus norvegicus; test: In vitro inhibition of hypoxic-mediated cell injury in Dawley fetal rat brain

CC1CCCC(C)N1CCCNC(=O)C(c1ccc(Cl)cc1)c1ccc(Cl)cc1 (centres undefined)
Ki [1]: 0.11 µM | IC50 [2]: 4.5 µM

Cc1cccc(C)c1NC(=O)CN1CCN(CCCC(c2ccc(F)cc2)c2ccc(F)cc2)CC1 [LIDOFLAZINE]
Ki [1]: 0.077 µM | IC50 [2]: 2.4 µM

CC1CCCC(C)N1CCCNC(=O)Cc1ccccc1 (centres undefined)
Ki [1]: 21 µM | IC50 [2]: > 100 µM | IC50 (Rattus norvegicus [3]): > 30 µM | IC50 (Rattus norvegicus [4]): > 100 µM

Fc1ccc(C(c2ccc(F)cc2)N2CCN(C/C=C/c3ccccc3)CC2)cc1 [FLUNARIZINE]
IC50 (Rattus norvegicus [3]): 2 µM

CC1CCCC(C)N1CCCN1C(=O)CC(c2ccccc2)(c2ccccc2)C1=O (centres undefined)
Ki [1]: 1 µM | IC50 [2]: 3.6 µM

CC1CCCC(C)N1CCCNC(=O)C1c2ccccc2Oc2ccccc21 (centres undefined)
Ki [1]: 0.41 µM | IC50 [2]: 13 µM

COc1ccc(C(C(=O)NCCCN2C(C)CCCC2C)c2ccc(OC)c3ccccc23)c2ccccc12 (centres undefined)
Ki [1]: 0.24 µM | IC50 [2]: 13 µM

CC1CCCC(C)N1CCCNC(=O)C1c2ccccc2-c2ccccc21 (centres undefined)
Ki [1]: 2.3 µM | IC50 [2]: 29 µM | IC50 (Rattus norvegicus [3]): > 30 µM | IC50 (Rattus norvegicus [4]): 51 µM

CC1CCCC(C)N1CCCNC(=O)C(c1ccccc1Cl)c1ccccc1Cl (centres undefined)
Ki [1]: 0.073 µM | IC50 [2]: 3.5 µM | IC50 (Rattus norvegicus [3]): 6 µM | IC50 (Rattus norvegicus [4]): 4.8 µM

CC1CCCC(C)N1CCCNC(=O)C(c1ccccc1)c1ccccc1 (centres undefined)
Ki [1]: 0.26 µM | IC50 [2]: 2.7 µM | IC50 (Rattus norvegicus [3]): 5 µM | IC50 (Rattus norvegicus [4]): 89 µM

CC1CCCC(C)N1CCCNC(=O)Cc1cccc2ccccc12 (centres undefined)
Ki [1]: 6.9 µM | IC50 [2]: > 100 µM

CC1CCCC(C)N1CCCNC(=O)N(c1ccccc1)c1ccccc1 (centres undefined)
IC50 (Rattus norvegicus [3]): > 30 µM | IC50 (Rattus norvegicus [4]): > 100 µM

COc1ccc(C(C(=O)NCCCN2C(C)CCCC2C)c2ccc(OC)cc2)cc1 (centres undefined)
Ki [1]: 1 µM | IC50 [2]: 3.1 µM

CC1CCCC(C)N1CCCNC(=O)C1(c2ccccc2)CCCCC1 (centres undefined)
Ki [1]: 0.38 µM | IC50 [2]: 4.3 µM | IC50 (Rattus norvegicus [3]): 12 µM | IC50 (Rattus norvegicus [4]): 61 µM

CC1CCCC(C)N1CCCNC(=O)C(c1ccc(F)cc1)c1ccc(F)cc1 (centres undefined)
Ki [1]: 0.13 µM | IC50 [2]: 5.8 µM
